# Experimental data of several laboratories.
# Each line is one published result; the experiments were not run side by side.
# Organism: Escherichia coli
# Read-out: microbial growth
Compound,assay,system,setting,MIC
COc1c(C)c(OS(=O)(=O)c2ccc3ccccc3c2)c(C)c(O)c1C(=O)/C=C/c1ccccc1,broth dilution,ATCC25922,,5000 µg/mL
Cc1c(CN(C)C(=O)/C=C/c2cnc3c(c2)CC(CCN)C(=O)N3)oc2ccccc12.Cl (centres unmarked),broth dilution,MG1655,clinical isolate,8 µg/mL
CC(C)Oc1c(NC(=O)c2ccc(NC(=O)[C@H](CC(N)=O)NC(=O)c3ccc(NC(=O)c4ccc(C#N)nc4)cc3)cc2)ccc(C(=O)Nc2ccc(C(=O)O)cc2)c1O,,DSM1116,,≤ 0.03 µg/mL
N=C(N)c1ccc(OCc2ccc(COc3ccc(C(=N)N)cc3)cc2)cc1,,BW25113,20 h,> 200 µg/mL
COc1ccc(-c2nc3ccc(C)cc3[nH]2)cc1OC,broth dilution,ATCC25922,,64 µg/mL
CC1(C)S[C@@H]2[C@H](NC(=O)[C@H](N)c3ccccc3)C(=O)N2[C@H]1C(=O)O,broth dilution,ATCC25922,,8 µg/mL
C/C(=C\c1ccc(C#N)cc1)C(=O)Nc1ccc(C(=O)N[C@@H](CC(N)=O)C(=O)Nc2ccc(C(=O)Nc3ccc(C(=O)Nc4ccc(C(=O)O)cc4)c(O)c3OC(C)C)cc2)cc1,,DSM1116,,0.125 µg/mL
CN[C@H](CC(C)C)C(=O)N[C@H]1C(=O)N[C@@H](CC(N)=O)C(=O)N[C@H]2C(=O)N[C@H]3C(=O)N[C@H](C(=O)N[C@H](C(=O)O)c4cc(O)cc(O)c4-c4cc3ccc4O)[C@H](O)c3ccc(c(Cl)c3)Oc3cc2cc(c3O[C@@H]2O[C@H](CO)[C@@H](O)[C@H](O)[C@H]2O[C@H]2C[C@](C)(N)[C@H](O)[C@H](C)O2)Oc2ccc(cc2Cl)[C@H]1O,broth dilution,ATCC25922,18 h,> 32 µg/mL
N=C(N)c1cccc(OCc2ccc(COc3cccc(C(=N)N)c3)cc2)c1,broth dilution,W3110,,> 200 µg/mL
C[C@H]1COc2c(N3CCN(C)CC3)c(F)cc3c(=O)c(C(=O)O)cn1c23,,ATCC25922,,0.04 µg/mL
C[C@H](CCC(=O)NCCCNCCCCNCCCN)[C@H]1CCC2=C3CC[C@@H]4C[C@H](O)CC[C@]4(C)[C@H]3C[C@H](O)[C@@]21C,broth dilution,MG1655,20 h,64 µg/mL
CCCCCCC#Cc1cncc(-c2nnc(SCc3ccc(Cl)c(F)c3)n2C)c1,,,,≥ 20 µg/mL
Cc1ccc2nc(-c3ccccc3O)[nH]c2c1,broth dilution,ATCC25922,,128 µg/mL
N=C(N)c1ccc(OCCCCCOc2ccc(C(=N)N)cc2)cc1,broth dilution,BW25113,,200 µg/mL
Cc1ccccc1NCc1ccc(Oc2ccccn2)cc1,,,,> 25 µg/mL
CC(C)Oc1c(NC(=O)c2ccc(NC(=O)[C@H](CC(N)=O)NC(=O)c3ccc(NC(=O)c4ccc(C#N)cc4)cc3)cc2)ccc(C(=O)Nc2ccc(C(=O)O)cc2)c1O,,DSM1116,,0.5 µg/mL
O=C1NN=C(N=Cc2ccccc2O)C1=NNn1c(-c2ccccc2)nc2ccccc2c1=O,broth dilution,,24 h,55.4 µM
Cc1ccc2nc(-c3cccc(O)c3)[nH]c2c1,broth dilution,ATCC25922,,64 µg/mL
COc1c(C)c(OC)c2c(c1C)OC(c1ccccc1)CC2=O (centres unmarked),broth dilution,ATCC25922,,5000 µg/mL
CC(C)Oc1c(NC(=O)c2ccc(NC(=O)[C@H](CC(N)=O)NC(=O)c3ccc(NC(=O)c4ccc(F)cc4)cc3)cc2)ccc(C(=O)Nc2ccc(C(=O)O)cc2)c1O,,DSM1116,,0.5 µg/mL
CC1=NN(CNc2ccc(Cl)cc2)C(=O)C1=NNn1c(-c2ccccc2)nc2ccccc2c1=O,broth dilution,,24 h,51.5 µM
NCCCNC1CCCCc2c1[nH]c1ccc(Br)cc21 (centres unmarked),broth dilution,ATCC25922,,16 µg/mL
CC(C)Oc1c(NC(=O)c2ccc(NC(=O)[C@H](CC(N)=O)NC(=O)c3ccc(NC(=O)c4ccc(C5(C(F)(F)F)N=N5)cc4)cc3)cc2)ccc(C(=O)Nc2ccc(C(=O)O)cc2)c1O,,DSM1116,,16 µg/mL
c1ccc(NCc2ccc(Oc3ccccn3)cc2)cc1,,,,> 25 µg/mL
CC(C)Oc1c(NC(=O)c2ccc(NC(=O)[C@H](CC(N)=O)NC(=O)c3ccc(NC(=O)c4ccc5c(c4)COC5=O)cc3)cc2)ccc(C(=O)Nc2ccc(C(=O)O)cc2)c1O,,DSM1116,,≤ 0.03 µg/mL
N=C(N)c1cccc(OCCCCCOc2cccc(C(=N)N)c2)c1,broth dilution,BW25113,,> 200 µg/mL
C[C@@H](O)[C@H]1C(=O)N2C(C(=O)O)=C(S[C@@H]3CN[C@H](C(=O)N(C)C)C3)[C@H](C)[C@H]12,broth dilution,ATCC25922,,≤ 0.125 µg/mL
C[C@@H](O)[C@H]1C(=O)N2C(C(=O)O)=C(S[C@@H]3CN[C@H](C(=O)N(C)C)C3)[C@H](C)[C@H]12,broth dilution,,24 h,0.0312 µg/mL
CCCCCCC/C=C/C(=O)N1C(=O)/C(=C(/C)O)C(=O)C1Cc1ccc(OC(C)(C)C)cc1 (centres unmarked),,"K12, K12",,> 200 µg/mL
O=C(Nc1ccc([N+](=O)[O-])cc1F)c1ccccc1O,broth dilution,ATCC25922,,> 64 µg/mL
CCOc1ccc(-c2nc3ccccc3n2Cc2ccccc2)cc1,broth dilution,ATCC25922,,64 µg/mL
O=C(Nc1ncc([N+](=O)[O-])s1)c1cc2ccccc2s1,,,,< 50 µM
Cc1ccc(C)n1-c1ccc(-c2nnc(-c3ccccc3[N+](=O)[O-])[nH]2)cc1,broth dilution,ATCC10536,18 h,250 µg/mL
N=C(N)c1ccc(OCc2cc(COc3ccc(C(=N)N)cc3)cc(-c3ccccc3)c2)cc1,,BW25113,,≥ 100 µg/mL
Cc1ccc2nc(-c3ccncc3)[nH]c2c1,broth dilution,ATCC25922,,64 µg/mL
CCCCCCC/C=C/C(=O)N1CC(=O)/C(=C(\C)O)C1=O,,"K12, K12",,> 200 µg/mL
Cc1ccc2nc(-c3ccc([N+](=O)[O-])cc3)n(Cc3ccccc3Cl)c2c1,broth dilution,ATCC25922,,32 µg/mL
N=C(N)c1ccc(OCc2ccccc2COc2ccc(C(=N)N)cc2)cc1,broth dilution,W3110,,> 200 µg/mL
C/C(=C\c1ccc(C#N)cc1)C(=O)Nc1ccc(C(=O)N[C@@H](CC(N)=O)C(=O)Nc2ccc(C(=O)Nc3ccc(C(=O)Nc4ccc(C(=O)O)cc4)c(O)c3OCC(C)C)cc2)cc1,,DSM1116,,0.5 µg/mL
N=C(N)c1ccccc1OCc1ccccc1COc1ccccc1C(=N)N,,BW25113,,> 200 µg/mL
Cc1ccc2nc(-c3ccc([N+](=O)[O-])cc3)n(Cc3ccccc3)c2c1,broth dilution,ATCC25922,,64 µg/mL
N=C(N)c1ccccc1OCc1cccc(COc2ccccc2C(=N)N)c1,broth dilution,BW25113,,> 200 µg/mL
Cc1ccc2nc(-c3ccc(F)cc3)n(Cc3ccccc3)c2c1,broth dilution,ATCC25922,,128 µg/mL
Cc1ccc(C)n1-c1ccc(-c2nnc(-c3cccc([N+](=O)[O-])c3)[nH]2)cc1,broth dilution,ATCC10536,18 h,250 µg/mL
